Assay results taken from ChEMBL document CHEMBL4715736, “Identification of anticancer agents based on the thieno[2,3-b]pyridine and 1H-pyrazole molecular scaffolds” (2016).

Tests used:
Type in all cases: functional
RPMI-8226 = experiment: Growth inhibition of human RPMI-8226 cells assessed as cell growth at 10 uM incubated for 48 hrs by sulforhodamine B assay relative to control; settings: read-out: Activity
Summary of the method: (§1)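 Run by the NCI Developmental Therapeutics Program as part of its 60-line human tumour panel. Each compound tested at a single 10 µM dose. Growth expressed as % relative to untreated control cells (100%).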

MCF7 = experiment: Growth inhibition of human MCF7 cells assessed as cell growth at 100 uM incubated for 48 hrs by sulforhodamine B assay relative to control; settings: read-out: Activity
TK-10 = experiment: Growth inhibition of human TK-10 cells assessed as cell growth at 10 uM incubated for 48 hrs by sulforhodamine B assay relative to control; settings: read-out: Activity; summary of the method: as §1
Hs-578T = experiment: Growth inhibition of human Hs-578T cells assessed as cell growth at 10 uM incubated for 48 hrs by sulforhodamine B assay relative to control; settings: read-out: Activity
Summary of the method: (§2)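 Submitted to the NCI Developmental Therapeutics Program for the NCI60 human tumour cell line panel. First screen at a single 10 µM concentration. Read-out is growth relative to untreated control cells set at 100%.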

NCI-H522 = experiment: Growth inhibition of human NCI-H522 cells assessed as cell growth at 10 uM incubated for 48 hrs by sulforhodamine B assay relative to control; settings: read-out: Activity; summary of the method: as §2
NCI-H322M = experiment: Growth inhibition of human NCI-H322M cells assessed as cell growth at 10 uM incubated for 48 hrs by sulforhodamine B assay relative to control; settings: read-out: Activity; summary of the method: as §2
CAKI-1 = experiment: Growth inhibition of human CAKI-1 cells assessed as cell growth at 10 uM incubated for 48 hrs by sulforhodamine B assay relative to control; settings: read-out: Activity
Summary of the method: (§3)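 NCI Developmental Therapeutics Program NCI60 panel. Compounds that were active in the 10 µM one-dose screen went on to dose–response testing. Growth at each concentration is expressed relative to untreated control (100%). GI50 (concentration giving 50% of maximal inhibition of proliferation) and TGI (concentration giving total growth inhibition) were derived from the curves.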

DU-145 = experiment: Growth inhibition of human DU-145 cells assessed as cell growth at 0.1 uM incubated for 48 hrs by sulforhodamine B assay relative to control; settings: read-out: Activity; summary of the method: as §3
U-251 = experiment: Growth inhibition of human U-251 cells assessed as cell growth at 1 uM incubated for 48 hrs by sulforhodamine B assay relative to control; settings: read-out: Activity
SNB-75 = experiment: Growth inhibition of human SNB-75 cells assessed as cell growth at 10 uM incubated for 48 hrs by sulforhodamine B assay relative to control; settings: read-out: Activity; summary of the method: as §1
HT-29 = experiment: Growth inhibition of human HT-29 cells assessed as cell growth at 10 uM incubated for 48 hrs by sulforhodamine B assay relative to control; settings: read-out: Activity; summary of the method: as §2
CCRF-CEM = experiment: Growth inhibition of human CCRF-CEM cells assessed as cell growth at 10 uM incubated for 48 hrs by sulforhodamine B assay relative to control; settings: read-out: Activity; summary of the method: as §3
SF-268 [1] = experiment: Growth inhibition of human SF-268 cells incubated for 48 hrs by sulforhodamine B assay
Summary of the method: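 NCI DTP 60-line human tumour panel. Dose-response curves were run only for ligands active in the initial 10 µM screen. GI50 (concentration giving 50% of maximal inhibition of proliferation) and TGI (concentration giving total growth inhibition) were derived from these curves.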

SR = experiment: Growth inhibition of human SR cells assessed as cell growth at 10 uM incubated for 48 hrs by sulforhodamine B assay relative to control; settings: read-out: Activity; summary of the method: as §1
BT-549 = experiment: Growth inhibition of human BT-549 cells assessed as cell growth at 10 uM incubated for 48 hrs by sulforhodamine B assay relative to control; settings: read-out: Activity
Summary of the method: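 NCI Developmental Therapeutics Program NCI60 human tumour cell line panel, one-dose primary screen with every compound at 10 µM. Growth is expressed as % of untreated control cells (100%).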

UACC-62 = experiment: Growth inhibition of human UACC-62 cells assessed as cell growth at 10 uM incubated for 48 hrs by sulforhodamine B assay relative to control; settings: read-out: Activity; summary of the method: as §1
NCI-H226 = experiment: Growth inhibition of human NCI-H226 cells assessed as cell growth at 10 uM incubated for 48 hrs by sulforhodamine B assay relative to control; settings: read-out: Activity; summary of the method: as §2
UACC-257 = experiment: Growth inhibition of human UACC-257 cells assessed as cell growth at 10 uM incubated for 48 hrs by sulforhodamine B assay relative to control; settings: read-out: Activity; summary of the method: as §1
SK-MEL-28 = experiment: Growth inhibition of human SK-MEL-28 cells assessed as cell growth at 10 uM incubated for 48 hrs by sulforhodamine B assay relative to control; settings: read-out: Activity; summary of the method: as §1
A549 = experiment: Growth inhibition of human A549/ATCC cells assessed as cell growth at 100 uM incubated for 48 hrs by sulforhodamine B assay relative to control; settings: read-out: Activity; summary of the method: as §3
SK-OV-3 = experiment: Growth inhibition of human SK-OV-3 cells assessed as cell growth at 10 uM incubated for 48 hrs by sulforhodamine B assay relative to control; settings: read-out: Activity; summary of the method: as §1
HOP-62 = experiment: Growth inhibition of human HOP-62 cells assessed as cell growth at 10 uM incubated for 48 hrs by sulforhodamine B assay relative to control; settings: read-out: Activity; summary of the method: as §2
SF-268 [2] = experiment: Growth inhibition of human SF-268 cells assessed as cell growth at 10 uM incubated for 48 hrs by sulforhodamine B assay relative to control; settings: read-out: Activity; summary of the method: as §1
SK-MEL-2 = experiment: Growth inhibition of human SK-MEL-2 cells assessed as cell growth at 10 uM incubated for 48 hrs by sulforhodamine B assay relative to control; settings: read-out: Activity; summary of the method: as §1
LOX IMVI = experiment: Growth inhibition of human LOX IMVI cells assessed as cell growth at 10 uM incubated for 48 hrs by sulforhodamine B assay relative to control; settings: read-out: Activity; summary of the method: as §2
NCI-H23 = experiment: Growth inhibition of human NCI-H23 cells assessed as cell growth at 10 uM incubated for 48 hrs by sulforhodamine B assay relative to control; settings: read-out: Activity; summary of the method: as §2
K562 = experiment: Growth inhibition of human K562 cells assessed as cell growth at 10 uM incubated for 48 hrs by sulforhodamine B assay relative to control; settings: read-out: Activity; summary of the method: as §2
NCI-H460 = experiment: Growth inhibition of human NCI-H460 cells assessed as cell growth at 1 uM incubated for 48 hrs by sulforhodamine B assay relative to control; settings: read-out: Activity
IGROV-1 = experiment: Growth inhibition of human IGROV-1 cells assessed as cell growth at 10 uM incubated for 48 hrs by sulforhodamine B assay relative to control; settings: read-out: Activity; summary of the method: as §2
SW-620 = experiment: Growth inhibition of human SW-620 cells assessed as cell growth at 10 uM incubated for 48 hrs by sulforhodamine B assay relative to control; settings: read-out: Activity; summary of the method: as §1
MDA-MB-231 = experiment: Growth inhibition of human MDA-MB-231 cells assessed as cell growth at 10 uM incubated for 48 hrs by sulforhodamine B assay relative to control; settings: read-out: Activity; summary of the method: as §2
OVCAR-5 = experiment: Growth inhibition of human OVCAR-5 cells assessed as cell growth at 10 uM incubated for 48 hrs by sulforhodamine B assay relative to control; settings: read-out: Activity; summary of the method: as §1

Compound	growth at 10 µM (RPMI-8226)	growth at 100 µM (MCF7)	growth at 10 µM (TK-10)	growth at 10 µM (Hs-578T)	growth at 10 µM (NCI-H522)	growth at 10 µM (NCI-H322M)	growth at 10 µM (CAKI-1)	growth at 0.1 µM (DU-145)	growth at 1 µM (U-251)	growth at 10 µM (SNB-75)	growth at 10 µM (HT-29)	growth at 10 µM (CCRF-CEM)	GI50 (SF-268 [1])	LC50 (concentration killing 50% of cells) (SF-268 [1])	TGI (SF-268 [1])	growth at 10 µM (SR)	growth at 10 µM (BT-549)	growth at 10 µM (NCI-H226)	growth at 10 µM (UACC-257)	growth at 10 µM (SK-MEL-28)	other results
COc1cccc(NC(=O)c2sc3nc4c(cc3c2N)CN(Cc2ccccc2)CC4)c1	83%	3%	28%	5%	61%	71%	53%	104%	72%	-38%	16%	76%	3.66 µM	> 100 µM	207 µM	40%	23%	41%	44%	27%	growth at 10 µM (UACC-62): 31%; growth at 100 µM (A549): -8%; growth at 10 µM (SK-OV-3): 11%; growth at 10 µM (HOP-62): -17%; growth at 10 µM (SF-268 [2]): 18%; growth at 10 µM (SK-MEL-2): 51%; growth at 10 µM (LOX IMVI): 27%; growth at 10 µM (NCI-H23): 43%; growth at 10 µM (K562): 16%; growth at 1 µM (NCI-H460): 92%; growth at 10 µM (IGROV-1): 67%; growth at 10 µM (SW-620): 30%; growth at 10 µM (MDA-MB-231): 54%; growth at 10 µM (OVCAR-5): 71%
CCc1ccccc1NC(=O)c1sc2nc3c(cc2c1N)C(=O)CCC3	-1%	9%	54.7%	22.6%	-11.6%	46.3%	29.9%	103%	33%	-15.4%	6%	4%	10.1 µM	> 100 µM	> 100 µM	9.38%	48%	64%	60%	43.7%	growth at 100 µM (A549): 12%; growth at 10 µM (SK-OV-3): 30%; growth at 10 µM (HOP-62): 35.5%; growth at 10 µM (SF-268 [2]): 40.4%; growth at 10 µM (SK-MEL-2): 19.9%; growth at 10 µM (LOX IMVI): 42.6%; growth at 10 µM (K562): 11%; growth at 1 µM (NCI-H460): 9%; growth at 10 µM (IGROV-1): 33.3%; growth at 10 µM (SW-620): 24%; growth at 10 µM (MDA-MB-231): 36%; growth at 10 µM (OVCAR-5): 22%
